From ChEMBL document CHEMBL4020824, “Discovery of Potent and Orally Bioavailable Dihydropyrazole GPR40 Agonists” (J Med Chem, 2018) come the findings set out here.

Active and inactive are the calls of the source.

Series [1] deals with Free fatty acid receptor 1 (Homo sapiens, UniProt O14842). Kind of series: Agonist activity at human GPR40 expressed in CHOA12 cells assessed as induction of Ca2+ mobilization by FLIPR assay. It is filed as functional, cell-based. On the technique in general: Calcium assays in cells follow changes in intracellular calcium, usually with a dye or a luminescent sensor.
Sequence of Free fatty acid receptor 1 (O14842 whole entry): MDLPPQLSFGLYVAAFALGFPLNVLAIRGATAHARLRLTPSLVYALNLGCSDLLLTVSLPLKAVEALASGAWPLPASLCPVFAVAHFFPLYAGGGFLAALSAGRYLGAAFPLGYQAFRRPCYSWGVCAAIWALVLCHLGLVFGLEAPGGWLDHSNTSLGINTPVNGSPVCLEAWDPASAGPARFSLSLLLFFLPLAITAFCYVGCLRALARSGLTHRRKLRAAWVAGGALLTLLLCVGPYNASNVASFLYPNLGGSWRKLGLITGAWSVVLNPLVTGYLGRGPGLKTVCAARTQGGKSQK
Series [2] in a line: Stability in rat liver microsomes assessed as parent compound remaining at 1 to 3 uM incubated for 20 mins in presence NADPH measured up to 90 mins by LC/MS/MS analysis. It is filed as ADME, microsome. The conditions noted are these: liver microsomes, read-out: Stability. In a few lines:
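Human or rat liver microsomal incubations. The read-outs were % parent remaining, % D-ring dealkylation metabolites, % GSH adducts, and half-life (min). The metabolites followed were CYP450-mediated oxidative de-alkylation products (phenols) and GSH conjugates.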
(Microsomes from liver hold many membrane-bound enzymes, among them those of drug oxidation.)

Series [3] can be described thus: Oral bioavailability in C57BL6 mouse at 1 mg/kg administered as single dose measured up to 24 hrs post dose by LC-MS/MS analysis. The series is classed as ADME, organism-based. The conditions noted are these: in vivo.
Series [4] in a line: Cmax in Sprague-Dawley rat at 3 mg/kg, po administered as single dose measured up to 24 hrs post dose by LC-MS/MS analysis. On the set-up: dose 3 mg/kg, route oral. The conditions noted are these: in vivo. It is filed as ADME, organism-based.
Series [5] in a line: Half life in Sprague-Dawley rat at 1 mg/kg, iv administered as single dose measured up to 24 hrs post dose by LC-MS/MS analysis. Conditions: in vivo. It is filed as ADME, organism-based.
Series [6] in a line: Clearance in Beagle dog at 0.5 mg/kg, iv administered as single dose measured up to 24 hrs post dose by LC-MS/MS analysis. It is filed as ADME, organism-based, Canis lupus familiaris. Conditions: in vivo.
Series [7] is described as follows: Cmax in cynomolgus monkey at 1 mg/kg, po administered as single dose measured up to 24 hrs post dose by LC-MS/MS analysis. The series is classed as ADME, organism-based, Macaca fascicularis. The arrangement: dose 1 mg/kg, route oral. Conditions: in vivo.
A short description of series [8]: Clearance in cynomolgus monkey at 0.5 mg/kg, iv administered as single dose measured up to 24 hrs post dose by LC-MS/MS analysis. The series is classed as ADME, organism-based, Macaca fascicularis. Conditions: in vivo.
The test system of series [9] is Mus musculus. The series can be described thus: Antidiabetic activity in C57BL/6J mouse assessed as increase in active GLP-1 levels at 3 mg/kg, po administered 1 hr prior to glucose challenge measured after 120 mins in presence of DPP4 inhibitor BMS-538305 during OGTT assay by ELISA. The series is classed as functional, organism-based.
Series [10] is filed under the species Homo sapiens. Kind of series: Inhibition of FFAR (unknown origin) at <10 uM. In short, it runs like this: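 Part of a proprietary selectivity counterscreen panel covering GPCRs (including the related free fatty acid receptors), nuclear hormone receptors, transporters, ion channels and hERG. Activity was scored against a 10 µM threshold.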
Series [11] concerns Mus musculus. The series can be described thus: Toxicity in C57BL/6J mouse assessed as induction of hypoglycemia effect at 1 mg/kg, po administered 1 hr prior to glucose challenge measured after 120 mins by IPGTT. The series is classed as organism-based. The conditions noted are these: in vivo, 2 h.

Take `COc1cc(N2CC[C@@H](Oc3ccc(N4N=C(C(F)(F)F)[C@@H](C)[C@@H]4CC(=O)O)cc3)[C@H](C)C2)c(Cl)cn1`: the EC50 (commonly the concentration at which the effect is half-maximal) in series [1] is 70 nM. The remaining at 20 min, up to 3 µM in [2] was found to be 75%. The bioavailability – broadly, the share of a dose that reaches the circulation, judged against a reference dose that is usually intravenous – in series [3] is 100%. The values for the highest concentration (Cmax) in series [4] and in [7] were 3.5 µM and 1400 nM, respectively. Moreover, in series [5], the half-life (commonly the time in which the quantity being followed falls by half) is 240 min. Further, the clearance (usually the volume of plasma or blood freed of the substance per unit of time) in series [6] was 2.2 mL/min/kg; in [8], 0.7 mL/min/kg. In addition, in [9], the result was Active. In addition, the inhibition entry in [10] was “inactive”. Besides, the Activity entry in series [11] was “Non-Toxic”.
